Screens from PubChem BioAssay.
PMI act satM6P: human PMI activators, high substrate, primary screen, biochemical, fluorescence intensity, near-saturating mannose 6-phosphate | coupled PMI enzyme assay, resazurin fluorescence, 20 min; active compounds read high; 1 = untreated enzyme, 0 = substrate-free blank | AID 1216, 2008 | activation factor at 20 µM | Mannose-6-phosphate isomerase (Homo sapiens), P34949 | actives 0.34% (n = 190,000);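 active = activation factor of 2 or more at 20 µM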
Target sequence (P34949 whole entry, looked up): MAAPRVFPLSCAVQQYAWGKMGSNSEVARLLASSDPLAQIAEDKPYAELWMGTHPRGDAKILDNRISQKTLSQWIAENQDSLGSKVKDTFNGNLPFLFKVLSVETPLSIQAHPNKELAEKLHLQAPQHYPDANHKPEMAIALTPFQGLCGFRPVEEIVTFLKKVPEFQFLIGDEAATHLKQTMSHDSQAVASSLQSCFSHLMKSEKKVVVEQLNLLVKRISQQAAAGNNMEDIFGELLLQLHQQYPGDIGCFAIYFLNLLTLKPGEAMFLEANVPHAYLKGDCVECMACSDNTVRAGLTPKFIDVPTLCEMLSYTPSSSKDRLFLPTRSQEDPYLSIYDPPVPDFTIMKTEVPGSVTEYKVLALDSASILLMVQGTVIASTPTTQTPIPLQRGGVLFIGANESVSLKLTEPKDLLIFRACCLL
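Technique: Diaphorase-driven resazurin-to-resorufin fluorescence, excitation 544, emission 590 nm | Assay system: Human PMI in coupled enzyme assay | Times: Enzyme reaction with compound 20 min at room temperature | Medium: HEPES-buffered pH 7.4 with magnesium and detergent | Reagent: Mannose-6-phosphate 1.0 mM (near-saturating) plus 0.22 mM NADP+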
Diaphorase act: compounds boosting diaphorase resazurin reduction – biochemical, uHTS, resorufin fluorescence, counter-screen for diaphorase-coupled primary assays, primary screen; Diaphorase/resazurin coupled assay, 16 min; active compounds read high; 1 = vehicle wells, 0 = NADH-free wells; activation factor at 20 µM; actives 0.005% (n = 190,000); AID 1229, 2008;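 active = diaphorase activity raised at least twofold by the compound at 20 µM; inactive = activation factor below 2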
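Assay system: Purified diaphorase enzyme from Clostridium kluyveri | Amount: Enzyme 0.07 U/mL final | Dosing: Compound 20 µM once, DMSO 1% | Timing: 16 min reaction at room temperature | Detection: Fluorescence, excitation 544 nm and emission 590 nm | Evaluation: Higher resorufin formation from activation or reduction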
PMI activator: activators of human PMI, primary screen, biochemical, fluorescence intensity, near-Km mannose 6-phosphate. Mannose-6-phosphate isomerase (Homo sapiens), P34949. purified human PMI, coupled resazurin fluorescence, 20 min; active compounds read high; 1 = vehicle control, 0 substrate-free wells. AID 1214, 2008. activation factor at 20 µM. actives 0.005% (n = 190,000);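 active = activation factor of 2 or more at 20 µM, relative to plate controls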
NCF1 inh: p47phox/p22phox peptide binding inhibitors, primary screen, biochemical, uHTS, NADPH oxidase regulatory subunit. inhibition, % at 24.7 µM. actives 0.53% (n = 220,000). Neutrophil cytosol factor 1 (Homo sapiens), P14598. fluorescence polarization, 2 h;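 active = inhibition above about 30%, limit read from the data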;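 also: 0% = p47phox with labelled peptide and 100% = labelled peptide alone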
GSH fluor: compound fluorescence on glutathione beads, profiling panel, artefact control, biophysical, 488/530 nm, flow cytometry. GSH beads flow cytometry, compound fluorescence 488/530 nm; active compounds read high. fluorescence (KMESF) at 10 µM. actives 0.25% (n = 190,000). AID 1776, 2009; in the data active = fluorescence above about 89;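 also: glutathione beads carrying GST-tagged Bcl family fusion proteins plus one bare bead set; values are compound well signal with DMSO vehicle wells as background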
Avidin bead fluor: green autofluorescence of compounds with avidin beads – biophysical, 488/530 nm, flow cytometry, artefact control, profiling panel | compound fluorescence 488/530 nm; active compounds read high | fluorescence (KMESF) at 10 µM | actives 0.38% (n = 220,000); in the data active = fluorescence above about 47
An asterisk follows results filed as active; · = no result given. In the library only some 1.4% were active in any assay of this set; here they are far more common.

SMILES	PMI act satM6P	Diaphorase act	PMI activator	NCF1 inh	GSH fluor	Avidin bead fluor
O=c1cc(C(F)(F)F)c2cc3c4c(c2o1)CCCN4CCC3	1.2	1	1.1	-24	42	12
Cc1nc2ccccc2c(=O)n1-c1ccc(F)cc1	1	0.9	1	32*	29	20
Brc1ccc(CN2CCNCC2)s1	0.9	0.9	0.9	0	269*	8
CC1(C)C2([N+](=O)[O-])CN3CC1([N+](=O)[O-])CN(C2)C3c1ccccn1 (stereo not drawn)	·	·	·	-11	·	7
Cn1cc2c([N+](=O)[O-])cc([N+](=O)[O-])cc2n1	0.6	0.7	1	-9	14	9
CNC(=O)Oc1ccc2c(c1)C(=O)c1ccccc1CO2	0.9	0.7	0.9	-1	35	6
CC(=O)c1ccc(OC(C)C)c(Cc2c(O)[nH]c(=S)[nH]c2=O)c1	2.1*	1	1.5	5	44	5
Nc1c2c(nc3sc4c(c13)CCCCC4)CCCC2	1.1	1.1	1	5	10	3
CCOC(=O)C(NC(C)=O)C(OC(C)=O)c1cccc(N(CCCl)CCCl)c1 (stereo not drawn)	2*	0.9	1.6	-20	18	22
O=c1[nH]c(=O)n(Cc2ccc(F)cc2)c(O)c1C=NCCCO	1	0.9	1	-5	17	122*
CN(C)P(=NC(=S)c1cccn1C)(N(C)C)N(C)C	1	0.8	0.9	-8	27	58*
O=C(COc1ccc2ccccc2c1)N1CCN(CC2CC3C=CC2C3)CC1 (stereo not drawn)	0.9	0.9	0.8	5	17	50*
CC1=NN(c2ccccc2)C(=O)/C1=C/c1c(O)[nH]c(=O)[nH]c1=O	1.1	0.8	1	-2	26	5
CCN(CC)P(=O)(NC(=O)C(Cl)(Cl)Cl)N(CC)CC.[Cl-].[Cl-].[Cl-].[Nd+3]	1.1	1.1	1.2	33*	40	6
Cn1cnc([N+](=O)[O-])c1Sc1ccc([N+](=O)[O-])cc1	2*	1.1	1.4	4	12	20
CC(C)Oc1ccc(Cc2c(O)[nH]c(=O)[nH]c2=O)cc1	1	0.9	1	-3	24	7
CN(C)P(=O)(NC(=O)c1cccn1C)N(C)C	1	1	1.1	0	8	14
BrCC1C[n+]2c(SCc3ccccc3)nc3sc4c(c3c2O1)CCCC4 (stereo not drawn)	·	·	·	-27	·	117*
CC#CP(=O)(OCC)C(O)(c1ccccc1)C(F)(F)F (stereo not drawn)	1	0.9	0.9	-3	13	10
O=C(c1ccc(Cl)cc1)C1CCCN(Cc2cccc3cnccc23)C1 (stereo not drawn)	1	0.9	0.9	-9	15	7
Cc1ccc(N2C(=O)NC(=O)C3(Cc4ccccc4N4CCN(c5ccccc5)CC43)C2=O)cc1 (stereo not drawn)	2.2*	0.9	1.6	-28	24	29
O=c1[nH]c(O)c(/C=C2\C=NN=C2c2ccccc2)c(=O)[nH]1	1.2	0.8	1.1	-17	266*	5
CCC(=NCc1ccc2c(c1)OCO2)c1c(O)n(C2CCCCC2)c(=O)[nH]c1=O	0.7	0.7	0.7	-27	23	13
O=C1NC(=O)N(CC2CCCO2)C(=O)/C1=C/c1cccs1 (stereo not drawn)	·	·	·	-14	·	75*
Cc1ccc(C(C)C)c(OCC(=O)N2CCN(Cc3nc4cc([N+](=O)[O-])ccc4n3C)CC2)c1	0.8	0.7	0.9	-16	11	11
